Reference: ChEMBL document CHEMBL1152886, “Water-soluble prodrugs of an Aurora kinase inhibitor” (Bioorg Med Chem Lett, 2009)
≈ marks a conversion by molar mass, not a printed value.

Assays:
[1] = Aqueous solubility at pH 3.2; type: physicochemical; conditions: aqueous solution
In short: (§1)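 Thermodynamic solubility from a slurry. Sonicated 20 min at room temperature, 10 min at 50 °C, then 10 min at room temperature, and agitated at least two days at room temperature. Residual solid was checked for crystallinity by polarized light microscopy. Slurry centrifuged 15,000 rpm at 20 °C for 20 min. Supernatant assayed by HPLC and its pH measured. Values are typically means of two measurements.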

[2] = Chemical stability assessed as compound remaining in aqueous buffer at pH 7.4 after 8 hrs; type: physicochemical; conditions: read-out: Stability
In short: (§2)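 Compound held 8 h at room temperature in DMSO or in pH 7.4 buffer. Percent remaining determined by LC/MS.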

[3] = Chemical stability assessed as compound remaining in DMSO after 8 hrs; type: physicochemical; conditions: read-out: Stability; in short: as §2
[4] = Half life in Sprague-Dawley rat at 5 mg/kg, iv; type: ADME, organism-based; set-up: dose 5 mg/kg, route intravenous; conditions: in vivo
In short: (§3)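 Male Sprague–Dawley rats (n = 3) dosed iv, prodrug at a dose equivalent to 5 mg/kg of parent, compared with an equivalent iv dose of parent. Plasma profiles of both prodrug and released parent were determined, giving AUC_INF and elimination half-life.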

[5] = AUC (0 to infinity) in Sprague-Dawley rat at 10 mg/kg, po; type: ADME, organism-based; set-up: time infinity, dose 10 mg/kg, route oral; conditions: plasma
In short: (§4)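 Male Sprague–Dawley rats (n = 3) dosed orally, prodrug at a dose equivalent to 10 mg/kg of parent, compared with an equivalent oral dose of parent. Parent levels measured in plasma; AUC_INF derived from the plasma profile. Bioavailability is expressed with respect to the parent compound.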

[6] = Oral bioavailability in Sprague-Dawley rat at 10 mg/kg; type: ADME, organism-based; conditions: in vivo; in short: as §4
[7] = AUC (0 to infinity) in Sprague-Dawley rat at 5 mg/kg, iv; type: ADME, organism-based; set-up: time infinity, dose 5 mg/kg, route intravenous; conditions: plasma; in short: as §3
[8] = Aqueous solubility at pH 3.5; type: physicochemical; conditions: aqueous solution; in short: as §1
[9] = Permeability across MDCK cells; type: ADME, cell-based, Canis lupus familiaris; conditions: dog, read-out: permeability
[10] = Aqueous solubility at pH 7.8; type: physicochemical; conditions: aqueous solution; in short: as §1
[11] = Aqueous solubility at pH 2.5; type: physicochemical; conditions: aqueous solution; in short: as §1

Compound	solubility [1]	remaining at 8 h [2]	remaining at 8 h [3]	also measured
O=C(/N=c1\sc(CCNc2ncnc3ccsc23)cn1COC(=O)C1CCNCC1)Nc1cccc(Cl)c1		52%	84%	
CS(=O)(=O)O.O=C(Nc1cccc(Cl)c1)Nc1ncc(CCNc2ncnc3ccsc23)s1 [SNS-314 MESYLATE]	0.014 mg/mL			half-life [4]: 2.1 h; AUC(0-inf) [5]: 3.65 µg·h/mL; bioavailability [6]: 72%; AUC(0-inf) [7]: 2.09 µg·h/mL
O=C(/N=c1\sc(CCNc2ncnc3ccsc23)cn1COP(=O)(O)O)Nc1cccc(Cl)c1		100%	100%	Papp [9]: < 10 nm/s; solubility [10]: 4.7 mg/mL (≈ 8690 µM); half-life [4]: 0.5 h; AUC(0-inf) [5]: 2.2 µg·h/mL; bioavailability [6]: 44%; AUC(0-inf) [7]: 1.91 µg·h/mL
CC(=O)OCn1cc(CCNc2ncnc3ccsc23)s/c1=N\C(=O)Nc1cccc(Cl)c1		100%	100%	solubility [11]: 0.12 mg/mL (≈ 239 µM)
CC(C)(C)C(=O)OCn1cc(CCNc2ncnc3ccsc23)s/c1=N\C(=O)Nc1cccc(Cl)c1	0.28 mg/mL (≈ 514 µM)	100%	100%	

The next lines start with results.

solubility [1]	remaining at 8 h [2]	remaining at 8 h [3]	Compound	also measured
0.17 mg/mL (≈ 320 µM)			CC(C)C(=O)OCn1cc(CCNc2ncnc3ccsc23)s/c1=N\C(=O)Nc1cccc(Cl)c1	
	0%	0%	CNCC(=O)OCn1cc(CCNc2ncnc3ccsc23)s/c1=N\C(=O)Nc1cccc(Cl)c1	
	100%	100%	O=C(/N=c1\sc(CCNc2ncnc3ccsc23)cn1COC(=O)CC1CCNCC1)Nc1cccc(Cl)c1	solubility [8]: 2.5 mg/mL (≈ 4270 µM)
